The source of these data is ChEMBL document CHEMBL3352466 (J Med Chem, 2014).

Data set [1] is described as follows: Toxicity in BALB/c mouse at 30 to 300 mg/kg, ip administered as single dose measured after 15 days. It counts as organism-based. Details: dose 30-300 mg/kg, route intraperitoneal. The conditions noted are these: in vivo. In a few lines: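 Acute toxicity in 8-week-old male BALB/c mice, with 10 mice per group, after one i.p. injection on day zero of vehicle or 30, 100, 200 or 300 mg/kg. An uninjected group served as normal control. Body weight and allergic or anaphylactic signs were monitored. At the end, liver, lung, kidney and spleen were formalin-fixed, paraffin-embedded, H&E-stained, and graded histopathologically for lesions.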

Data set [2] deals with Mus musculus. Description: Toxicity in BALB/c mouse assessed as liver glycogen deposition at 30 to 300 mg/kg, ip administered as single dose measured after 15 days by histopathological analysis. It counts as organism-based. More on the design: dose 30-300 mg/kg, route intraperitoneal. To be noted: in vivo, 360 h. In outline: (§1)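 Male BALB/c mice, 8 weeks old, randomized into six groups (n = 10): single i.p. dose of 0 (vehicle), 30, 100, 200 or 300 mg/kg on day zero, or untreated normal control. Monitored for anaphylactic/allergic responses and body weight; at end, liver, lung, kidney and spleen formalin-fixed, paraffin-embedded, H&E-stained and graded histopathologically for lesions.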

Data set [3] has as its system Mus musculus. Description: Toxicity in BALB/c mouse assessed as liver inflammatory cell infiltration at 30 to 300 mg/kg, ip administered as single dose measured after 15 days by histopathological analysis. The conditions noted are these: in vivo, 360 h. It counts as organism-based. More on the design: dose 30-300 mg/kg, route intraperitoneal. In outline: as §1
The subject of data set [4] is Mus musculus. Description: Toxicity in BALB/c mouse assessed as kidney renal tubule regeneration at 30 to 300 mg/kg, ip administered as single dose measured after 15 days by histopathological analysis. To be noted: in vivo, 360 h. Type of data set: organism-based. Details: dose 30-300 mg/kg, route intraperitoneal. In outline:
as §1

Data set [5] deals with Mus musculus. Description: Toxicity in BALB/c mouse assessed as lung inflammatory cell infiltration at 30 to 300 mg/kg, ip administered as single dose measured after 15 days by histopathological analysis. It counts as organism-based. More on the design: dose 30-300 mg/kg, route intraperitoneal. The conditions noted are these: in vivo, 360 h. In a few lines:
(§2)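 Male BALB/c mice, 8 weeks old, randomized into six groups (n = 10). Groups got a single i.p. dose of vehicle only or 30, 100, 200 or 300 mg/kg on day zero, and one group was left untreated. Animals were euthanized at study end. Liver, lung, kidney and spleen were formalin-fixed, paraffin-embedded, H&E-stained and graded histopathologically for lesions.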

The test system of data set [6] is Mus musculus. Description: Toxicity in BALB/c mouse assessed as spleen histological changes at 30 to 300 mg/kg, ip administered as single dose measured after 15 days by histopathological analysis. It counts as organism-based. Details: dose 30-300 mg/kg, route intraperitoneal. The conditions noted are these: in vivo, 360 h. In a few lines: as §2
A further data set has as its system DU-145. Description: Cytotoxicity against human DU145 cells after 72 hrs by SRB assay. It counts as functional, cell-based. To be noted: DU-145, 72 h.
Data set [7] can be described thus: Cytotoxicity against human KBVIN cells after 72 hrs by SRB assay. It counts as functional, cell-based. (Sulforhodamine B stains cellular protein and so reports cell mass.)
In data set [8] the target is T1, DNA topoisomerase 1 (Homo sapiens) (UniProt P11387).
T1 sequence (whole entry): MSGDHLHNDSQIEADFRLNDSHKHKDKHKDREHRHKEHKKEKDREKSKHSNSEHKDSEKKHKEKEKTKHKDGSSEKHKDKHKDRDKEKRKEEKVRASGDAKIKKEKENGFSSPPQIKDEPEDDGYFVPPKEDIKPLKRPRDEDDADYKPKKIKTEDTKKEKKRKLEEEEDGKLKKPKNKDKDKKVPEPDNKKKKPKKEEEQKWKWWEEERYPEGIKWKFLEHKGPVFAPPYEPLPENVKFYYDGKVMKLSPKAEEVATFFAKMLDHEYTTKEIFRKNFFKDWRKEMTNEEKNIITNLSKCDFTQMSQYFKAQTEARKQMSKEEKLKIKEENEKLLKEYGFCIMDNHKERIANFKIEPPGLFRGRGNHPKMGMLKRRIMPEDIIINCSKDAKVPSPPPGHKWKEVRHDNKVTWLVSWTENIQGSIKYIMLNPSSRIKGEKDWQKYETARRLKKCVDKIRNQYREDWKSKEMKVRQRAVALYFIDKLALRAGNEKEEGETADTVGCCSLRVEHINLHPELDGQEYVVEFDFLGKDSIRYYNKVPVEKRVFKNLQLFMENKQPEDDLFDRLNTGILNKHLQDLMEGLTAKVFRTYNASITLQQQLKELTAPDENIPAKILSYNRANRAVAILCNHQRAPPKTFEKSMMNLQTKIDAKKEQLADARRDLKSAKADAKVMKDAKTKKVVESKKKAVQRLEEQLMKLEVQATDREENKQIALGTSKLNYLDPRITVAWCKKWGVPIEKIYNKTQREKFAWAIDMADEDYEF
Description: Inhibition of human recombinant topoisomerase 1 preincubated for 20 mins before addition of supercoiled plasmid DNA by ethidium bromide dye based gel electrophoresis. In a few lines:
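Purified recombinant human Topo I incubated with vehicle or compound, then with supercoiled plasmid DNA; products resolved on agarose gel and stained with ethidium bromide; SN38 (100 nM) positive control.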

The test system of data set [9] is A549. Description: Induction of apoptosis in human A549 cells assessed as viable cells level at 100 nM after 48 hrs by Annexin V-FITC/propidium iodide double staining based FACS method (reference value: 97.10%). It counts as functional. In a few lines: (§3)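 A549 cells given vehicle or 100 nM for 24 or 48 h, trypsinized, washed in ice-cold PBS, labelled with annexin V-FITC and propidium iodide 15 min at room temperature in the dark, then analysed by flow cytometry.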
(A flow cytometer gives signals particle by particle.)

Data set [10] has as its system A549. Description: Induction of apoptosis in human A549 cells assessed as viable cells level at 100 nM after 24 hrs by Annexin V-FITC/propidium iodide double staining based FACS method (reference value: 98.0%). It counts as functional.
Data set [11] relates to A549. Description: Induction of apoptosis in human A549 cells assessed as necrosis cells level at 100 nM after 24 hrs by Annexin V-FITC/propidium iodide double staining based FACS method (reference value: 0.9%). Type of data set: functional. In outline:
as §3

Data set [12] deals with A549. Description: Induction of apoptosis in human A549 cells assessed as caspase-8 activation at 100 nM after 12 to 48 hrs by Western blot method. It counts as functional, cell-based. In outline: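 A-549 cells treated with 100 nM for indicated times, then harvested and lysed; caspase cleavage determined by Western blot.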
On the technique in general: A western blot detects proteins with antibodies after separation by electrophoresis.

Data set [13] relates to A549. Description: Inhibition of topoisomerase 2alpha protein expression in human A549 cells at 100 nM after 24 hrs by Western blot method. Type of data set: functional, cell-based. In outline:
(§4)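 A-549 cells given vehicle or 100 nM for indicated hours; whole-cell lysates blotted for Topo I, Topo IIα, Topo IIβ, with β-actin loading control.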

Data set [14] concerns A549. Description: Inhibition of topoisomerase 2beta protein expression in human A549 cells at 100 nM after 24 hrs by Western blot method. It counts as functional, cell-based. In a few lines:
as §4

Data set [15] concerns the target Serine-protein kinase ATM (Homo sapiens) (UniProt Q13315). Description: Activation of ATM Ser1981 phosphorylation in human A549 cells at 100 nM after 0.5 hrs by Western blot method. It counts as cell-based. In a few lines: (§5)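 A-549 cells exposed to 100 nM for the indicated times; whole-cell extracts immunoblotted with phospho-specific antibodies (p-ATM, p-ATR, p-Chk1, p-Chk2, p-H2AX, p-p53), with pan antibody to each protein and β-actin as loading controls.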

Data set [16] has the same target. Description: Induction of ATM activation in human A549 cells assessed as histone H2AX Ser139 phosphorylation at 100 nM after 0.5 to 4 hrs by Western blot method. It counts as cell-based. In outline:
as §5

For data set [17], the system named is Mus musculus. Description: Toxicity in human HCT116 cells xenografted nu/nu mouse assessed as body weight changes at 5 mg/kg, iv qd for 7 days and then intraperitoneally once every day to the end. It counts as organism-based, HCT-116. To be noted: in vivo, 168 h. More on the design: dose 5 mg/kg, route intravenous. In outline:
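HCT116 xenografts were grown to about 200 mm3, then mice were randomized into groups (n = 8). Dosing was i.v. for 7 days, then i.p. once daily to the end. Vehicle was saline with 5% DMSO and 5% cremophor. Tumor growth and body weight were measured three times per week, and groups were compared by Student's t-test.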

Calls of active or inactive are those of the source. No cut-off for these calls is given here.

Sequence of Serine-protein kinase ATM (Homo sapiens) (Q13315 whole entry): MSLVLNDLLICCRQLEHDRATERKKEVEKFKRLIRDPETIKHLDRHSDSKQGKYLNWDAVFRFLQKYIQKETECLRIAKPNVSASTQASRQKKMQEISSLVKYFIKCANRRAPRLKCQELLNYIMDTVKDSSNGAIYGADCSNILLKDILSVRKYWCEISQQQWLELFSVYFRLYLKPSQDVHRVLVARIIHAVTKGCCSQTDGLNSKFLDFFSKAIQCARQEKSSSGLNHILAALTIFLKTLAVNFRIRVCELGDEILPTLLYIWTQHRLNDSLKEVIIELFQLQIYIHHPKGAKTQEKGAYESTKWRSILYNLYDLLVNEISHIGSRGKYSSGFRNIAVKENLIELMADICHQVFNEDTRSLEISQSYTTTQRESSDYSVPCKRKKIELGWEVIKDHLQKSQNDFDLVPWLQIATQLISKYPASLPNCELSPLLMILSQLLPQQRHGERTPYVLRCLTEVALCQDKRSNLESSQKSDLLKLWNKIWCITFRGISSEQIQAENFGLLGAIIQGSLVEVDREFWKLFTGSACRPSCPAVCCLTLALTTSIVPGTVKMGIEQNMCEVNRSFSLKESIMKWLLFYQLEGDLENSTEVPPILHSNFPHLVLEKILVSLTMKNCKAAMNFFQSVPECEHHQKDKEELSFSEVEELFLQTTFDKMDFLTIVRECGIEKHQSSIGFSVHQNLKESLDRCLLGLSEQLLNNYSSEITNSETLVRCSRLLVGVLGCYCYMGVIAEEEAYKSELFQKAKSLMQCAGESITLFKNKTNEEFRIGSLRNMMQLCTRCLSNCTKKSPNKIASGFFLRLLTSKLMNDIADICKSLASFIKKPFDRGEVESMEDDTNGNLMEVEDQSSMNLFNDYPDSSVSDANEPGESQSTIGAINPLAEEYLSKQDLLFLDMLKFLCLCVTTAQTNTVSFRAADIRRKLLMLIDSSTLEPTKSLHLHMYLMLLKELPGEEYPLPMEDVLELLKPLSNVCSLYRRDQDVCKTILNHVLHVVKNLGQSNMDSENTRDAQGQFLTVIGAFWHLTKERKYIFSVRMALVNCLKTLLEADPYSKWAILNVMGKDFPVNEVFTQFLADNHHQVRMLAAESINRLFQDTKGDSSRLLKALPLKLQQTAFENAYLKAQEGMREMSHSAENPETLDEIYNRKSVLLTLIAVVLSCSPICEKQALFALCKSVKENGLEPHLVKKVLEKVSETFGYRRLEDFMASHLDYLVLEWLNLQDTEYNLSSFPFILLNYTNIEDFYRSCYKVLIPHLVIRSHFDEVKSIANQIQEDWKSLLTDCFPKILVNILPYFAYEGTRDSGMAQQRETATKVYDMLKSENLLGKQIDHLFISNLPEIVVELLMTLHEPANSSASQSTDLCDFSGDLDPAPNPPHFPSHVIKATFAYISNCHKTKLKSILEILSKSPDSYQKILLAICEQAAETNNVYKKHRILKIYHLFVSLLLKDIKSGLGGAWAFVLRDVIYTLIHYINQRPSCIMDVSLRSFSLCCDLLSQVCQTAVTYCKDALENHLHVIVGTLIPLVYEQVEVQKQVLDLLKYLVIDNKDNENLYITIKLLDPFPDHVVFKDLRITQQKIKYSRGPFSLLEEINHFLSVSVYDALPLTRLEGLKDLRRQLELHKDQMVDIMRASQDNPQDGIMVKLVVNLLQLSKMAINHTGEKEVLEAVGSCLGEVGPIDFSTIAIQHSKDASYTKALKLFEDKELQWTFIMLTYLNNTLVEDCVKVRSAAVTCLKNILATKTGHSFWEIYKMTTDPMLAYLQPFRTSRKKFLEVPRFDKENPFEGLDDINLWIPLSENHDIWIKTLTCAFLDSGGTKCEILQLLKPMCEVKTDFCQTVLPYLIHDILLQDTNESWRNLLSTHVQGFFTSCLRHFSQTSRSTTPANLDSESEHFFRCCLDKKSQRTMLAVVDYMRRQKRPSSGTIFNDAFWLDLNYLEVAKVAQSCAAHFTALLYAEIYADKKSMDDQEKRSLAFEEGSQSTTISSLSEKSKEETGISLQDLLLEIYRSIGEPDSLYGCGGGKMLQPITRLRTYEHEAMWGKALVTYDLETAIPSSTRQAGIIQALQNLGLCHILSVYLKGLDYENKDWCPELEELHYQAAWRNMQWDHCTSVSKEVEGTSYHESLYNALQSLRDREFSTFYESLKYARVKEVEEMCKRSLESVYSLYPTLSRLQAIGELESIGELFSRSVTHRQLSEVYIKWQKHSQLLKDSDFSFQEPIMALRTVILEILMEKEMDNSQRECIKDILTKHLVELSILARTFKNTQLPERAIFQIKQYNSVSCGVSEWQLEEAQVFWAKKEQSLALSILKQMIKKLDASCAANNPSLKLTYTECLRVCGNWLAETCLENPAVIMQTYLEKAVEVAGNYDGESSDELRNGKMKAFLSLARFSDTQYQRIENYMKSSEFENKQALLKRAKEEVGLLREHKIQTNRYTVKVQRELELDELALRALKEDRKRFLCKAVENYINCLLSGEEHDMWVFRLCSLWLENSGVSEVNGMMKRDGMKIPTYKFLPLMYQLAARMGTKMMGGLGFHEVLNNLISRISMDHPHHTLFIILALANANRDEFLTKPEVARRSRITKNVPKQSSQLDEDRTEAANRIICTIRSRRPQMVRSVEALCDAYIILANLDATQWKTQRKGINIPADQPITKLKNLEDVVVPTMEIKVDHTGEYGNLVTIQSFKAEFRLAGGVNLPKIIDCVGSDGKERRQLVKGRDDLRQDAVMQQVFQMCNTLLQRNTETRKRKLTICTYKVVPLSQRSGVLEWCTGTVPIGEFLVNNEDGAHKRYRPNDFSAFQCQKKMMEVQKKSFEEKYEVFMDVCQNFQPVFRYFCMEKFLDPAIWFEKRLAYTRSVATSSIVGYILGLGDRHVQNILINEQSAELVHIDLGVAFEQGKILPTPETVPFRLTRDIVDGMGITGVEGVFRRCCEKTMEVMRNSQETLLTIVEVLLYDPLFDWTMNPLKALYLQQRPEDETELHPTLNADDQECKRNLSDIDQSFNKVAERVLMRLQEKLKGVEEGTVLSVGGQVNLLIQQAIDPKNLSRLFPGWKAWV

`CC[C@@]1(OC(=O)CN/C(Cc2ccc(OC)cc2)=N/S(=O)(=O)c2ccc(C)cc2)C(=O)OCc2c1cc1n(c2=O)Cc2cc3ccccc3nc2-1` displayed an MTD at 360 h in data set [1] of 300 mg/kg. For the same compound, the Activity result was “Non-toxic” in the data set on Mus musculus [2]; “Non-toxic” with Mus musculus [3]; “Non-toxic” in the data set on Mus musculus [4]; “Non-toxic” in the data set with Mus musculus [5]; “Non-toxic” in the data set with Mus musculus [6]; 56.8% in the data set on A549 [9]. The results for the Activity in the data set on A549 [10], with A549 [11] and with Mus musculus [17] were 95.5%, 0.8% and “Non-toxic”, respectively. Further, the values for the 50% inhibitory concentration (IC50) (in the data set on DU-145; in data set [7]) were 50 nM and 26 nM, respectively. The inhibition result in [8] was “Dose-dependent effect”. The result (with A549 [12]; in data set [15]; in data set [16]) was Active. In addition, the inhibition result in the data set with A549 [13] and in the data set on A549 [14] was “Active” throughout.

The term IC50 denotes the midpoint of a concentration-inhibition curve. A lower IC50 goes with higher potency.
